Among all 360,000 compounds or so, about 5,400 (1.5%) were called active. For the sample, actives were picked, then their nearest neighbours and some compounds at random. Values without a mark were called inactive.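 How the source made its calls: active means inhibition above a per-plate cutoff, the mean inhibition of test compounds on that plate plus 3 SD (cut at about 49% in these data); inactive means the rest.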

Trace amine-associated receptor 1 (Homo sapiens), sequence (Q96RJ0 whole entry, looked up): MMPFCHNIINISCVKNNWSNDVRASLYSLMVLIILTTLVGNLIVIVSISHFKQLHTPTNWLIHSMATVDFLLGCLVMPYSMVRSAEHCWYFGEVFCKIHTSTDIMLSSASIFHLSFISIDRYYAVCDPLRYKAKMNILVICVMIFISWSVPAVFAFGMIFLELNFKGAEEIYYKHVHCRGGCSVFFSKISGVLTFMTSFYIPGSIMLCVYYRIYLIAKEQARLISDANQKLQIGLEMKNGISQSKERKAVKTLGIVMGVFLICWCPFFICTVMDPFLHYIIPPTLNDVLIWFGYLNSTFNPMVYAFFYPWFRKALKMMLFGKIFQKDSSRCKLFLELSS

In the assay the target is Trace amine-associated receptor 1 (Homo sapiens) (UniProt Q96RJ0). The assay can be described thus: blockers of beta-PEA-driven TAAR1 calcium signal – Fluo-8 calcium fluorescence, CHO RD-HGA16 cells, primary screen (AID 624466).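 Further: 0% = DMSO plus EC80 beta-PEA response and 100% = DMSO alone without agonist.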 Conditions: CHO RD-HGA16 TAAR1, Fluo-8 calcium fluorescence, antagonist; at 3 µM; stronger effect = higher value. The procedure, abridged:
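Test system: RD-HGA16 CHO cells with stable hTAAR1 and Gα16 / Probe or stimulus: EC80 β-phenethylamine stimulus / Times: seeding 17-24 h prior, 75-min 37 °C, 30-min RT dye loading / Detection: Fluo-8 calcium-sensitive fluorescence / Read-out basis: % inhibition scaled between DMSO and EC80 PEA controls / Repeats: singlicate, one well per test compound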
Take `CCOC(=O)N1CCN(C(=O)C[C@@H]2C[C@@]3(C(=O)OC)CCCCC=C3N(CCC3=CCCCC3)C2=O)CC1`: the inhibition is 16.7%.
The same measure for `Cc1ccc(C(=O)N/C(=C\c2ccc(F)cc2)C(=O)NCCN2CCOCC2)cc1`: 0.72%; for `COC(=O)Nc1ccc(S(=O)(=O)Nc2cc(OC)nc(OC)n2)cc1`: -1.45%; for `COc1ccc(-c2cc(C(F)(F)F)nc(SCCC(=O)NCc3ccco3)n2)cc1`: -2.48%.
The same measure for `CCOC(=O)c1cc2c(ccn2C)n1CC(=O)N1CCC(C)CC1`: -7.37%; for `COC(=O)[C@]12C[C@H](CC(=O)NCc3ccc(OC)c(OC)c3)C(=O)N(Cc3ccccc3)C1=C[C@H](C(C)C)O[C@@H]2C1CC1`: -4.52%.
As to `CSCCC(NC(=O)COc1ccccc1)C(=O)OCc1ccc(Cl)cc1` (stereo unspecified), the inhibition is 22.9%.
Turning to `N#Cc1cccc(C(=O)NCC2CCN(C(=O)C(=O)c3cc4ccccc4o3)CC2)c1`, the inhibition is -5.41%.
The same measure for `O=c1oc2ccccc2c(=O)c2ccccc12`: 3.02%; for `CCN(CC)Cc1c(C(=O)N/N=C/c2cccc(OCc3ccc(F)cc3)c2)nnn1-c1nonc1N`: -24.4%; for `C=CCNC(=S)N1CCc2[nH]c3ccccc3c2C1`: -0.9%.
Turning to `COc1ccc(S(=O)(=O)Nc2ccc3c(c2)C(=O)N([C@H](C)CO)C[C@H](C)[C@@H](CN(C)C)OCCCC[C@H](C)O3)cc1`, the inhibition was -3.5%.
For `CCC(C(=O)Nc1ccc(C(C)C)cc1)c1ccccc1` (stereo unspecified), the inhibition is 83.9% (active).
In the case of `O=C(Nc1ccccn1)C1CCN(S(=O)(=O)c2ccccc2)CC1`, the inhibition is 0.4%.
The same measure for `COc1ccc(CNC(=O)COC(=O)c2c(C)nn(-c3ccccc3)c2C)cc1OC`: -1.94%; for `COc1ccc(CCNC(=O)C(=O)NCC2OCCN2S(=O)(=O)c2ccc(OC)c(C)c2)cc1` (stereo unspecified): 53.6% (active); for `CC(C)(C)c1ccc(S(=O)(=O)NCC2CCN(C(=O)C(=O)c3cc4ccccc4o3)CC2)cc1`: 3.67%.
The same measure for `c1ccc2c(CCN3CCNC[C@H]3Cc3cccc4ccccc34)cccc2c1`: 23.8%; for `Cc1cc(N2CCN(C(=O)OC(C)(C)C)C[C@H]2C)ccc1N1CCN(Cc2ccccc2)[C@H](C)C1`: 8.39%; for `COC(=O)c1c(-c2ccc(OC)cc2)c2c(c3c4cc(OC)ccc4n(S(=O)(=O)c4ccc(F)cc4)c13)C(=O)N(C)C2`: -12.2%.
In the case of `CCOc1cc(N2CCOCC2)c(OCC)cc1NC(=O)COC(=O)[C@H](Cc1c[nH]c2ccccc12)NC(C)=O` it was 22.1%; in that of `C/C(=N/Nc1nc(-c2ccccc2)c(CC(=O)O)s1)c1ccccc1`, 24.8%.
Turning to `Cc1cc(C)cc(N(CC(=O)NCC2CCCO2)S(=O)(=O)c2c(C)noc2C)c1` (stereo unspecified), the inhibition was -14.5%.
Take `S=C(NN=C1CCN(Cc2ccccc2)CC1)NC1CCCCC1`: the inhibition was -2.21%.
On to `COc1ccc(-c2ccc(CCC(=O)O)n2-c2ccc(O)cc2)cc1`, for which the inhibition was -5.35%.
The same measure for `COc1ccc(C(=O)NNC(=S)NC(=O)c2ccccc2)cc1`: 66.3% (active); for `CCc1cccc(CC)c1N1C(=O)CC(Sc2ccccc2N)C1=O` (stereo unspecified): -2.71%.
Take `COc1ccc(CNC(=O)COC(=O)c2sccc2C)cc1OC`: the inhibition is -9.87%.
In the case of `O=S1(=O)CC(N2CCN(CCO)CC2)CN1Cc1cn(Cc2cccc(Cl)c2)nn1` (stereo unspecified) it was -8.99%.
Take `COc1ccc(OC)c(CNC(=O)c2cc(=O)[nH]c3ccc(S(=O)(=O)N4CCCC4)cc23)c1`: the inhibition is -12.7%.
The same measure for `O=C(CCS(=O)(=O)Cc1ccccc1)Nc1ccc2c(c1)OCCO2`: -13.2%.
The same measure for `Cc1cc(C(=O)N2CCN(c3ccccn3)CC2)c(C)o1`: 1.13%.
Take `O=C(COC(=O)Cc1c[nH]c2ccccc12)NCCc1ccccc1`: the inhibition was -12.2%.
As to `CCCCNC(=O)CCn1nc(-c2ccc(Cl)cc2)ccc1=O`, the inhibition was -14.1%.
The same measure for `CC(=O)NC(=S)NNC(=O)c1ccc(Br)cc1`: 25.8%.
Consider `CN1/C(=C\C(=O)c2oc3ccccc3c2N)C(C)(C)c2ccccc21`, for which the inhibition was 51.5% (active).
The same measure for `Cc1cccc(C(=O)NCC(=O)OCC(=O)N(C)CC(=O)Nc2ccccc2Cl)c1`: -23.2%.
In the case of `CC(=O)Nc1ccc(NC(=O)C2CCCN(S(=O)(=O)c3ccc(Cl)cc3)C2)cc1` (stereo unspecified) it was 9.58%; in that of `Cc1[nH]c2ccccc2c1CC(=O)Nc1ccc(Nc2cccnc2)c(-c2cccc(Cl)c2)c1`, -0.4%; in that of `C=CCn1c(=O)c(C(=O)NCc2ccc3c(c2)OCO3)c(O)c2ccccc21`, -8.39%.
For the compound `O=C(COC(=O)C1CCCCC1)Nc1ccc([N+](=O)[O-])cc1`, the inhibition was 35.5%.
The same measure for `CCCCNC(=O)CSc1nc2ccc(NC(=O)CSc3nnc(N)s3)cc2s1`: 14.2%; for `O=C(Nc1ccc(N2CCN(C(=O)C3CC3)CC2)cc1)c1cccs1`: 16.4%.
The same measure for `O=C(Nc1cc(Br)ccc1F)c1nc[nH]c1C(=O)NCc1ccccc1`: -18.3%.
Consider `CCOc1ccccc1NC(=S)NC(=O)CCc1ccccc1`, for which the inhibition was -0.27%.
The same measure for `COc1cccc(N(C(=O)C2COc3ccccc3O2)C(C(=O)NC2CCCCC2)c2ccc(O)cc2)c1` (stereo unspecified): -14.6%.
As for `COc1ccc(-c2cc(C(=O)N(C)Cc3ccc(OC)c(OC)c3OC)c3ccccc3n2)cc1OC`, the inhibition was 78.5% (active).
For the compound `O=C(N/N=C/c1ccc(Cl)c(Cl)c1)c1ccc2nc[nH]c2c1`, the inhibition is 63.3% (active).
In the case of `Cc1cccc(NC(=O)c2ccc(S(=O)(=O)N(C)c3ccccc3)cc2)n1` it was 27.4%; in that of `COc1ccc(C(=O)C(C)OC(=O)c2cccc(S(=O)(=O)Nc3c(C)n(C)n(-c4ccccc4)c3=O)c2)cc1` (stereo unspecified), -15.1%; in that of `O=C(O)CSCc1ccc(C(=O)O)o1`, 8.93%.
With `O=S(=O)(c1cccs1)N1CCCc2nc(-c3ccc(Br)cc3)ccc21`, the inhibition is 58% (active).
The same measure for `COc1ccccc1N1CCN(C(=O)c2ccc(NC3=NC4CS(=O)(=O)CC4S3)cc2)CC1` (stereo unspecified): -7.44%; for `CC(C)[C@H]1COCCS(=O)(=O)N1Cc1ccccc1-c1cccc2c1sc1ccccc12`: -54.8%; for `CC(=O)OC[C@@H]1CN(Cc2ccccc2)C[C@H](n2cnc3c(NCc4ccco4)ncnc32)O1`: -4.46%.
The same measure for `CCCCC[C@H](C)N1C[C@@H](COCc2ccccc2)Oc2cc(N3CCC[C@@H]3CO)ccc2S1(=O)=O`: -12.8%; for `COc1ccc(-c2nc3cnccn3c2NC(C)(C)CC(C)(C)C)cc1O`: 48.6% (active); for `COC(=O)[C@]1(C)N[C@H](c2ccc(-c3ccc(Cl)c(Cl)c3)cc2)[C@@H]2C(=O)N(C)C(=O)[C@@H]21`: 20.9%.
In the case of `Cc1nc2c(C(=O)NCc3cccs3)cnn2c(C)c1Cc1ccc(F)cc1` it was 9.05%; in that of `Cc1cc2nc(-c3ccc(F)cc3)c(Cc3ccsc3)n2c(C)c1Br`, -3.77%.
As for `COc1ccc(OC)c(CN2C(=O)CCC2(C)c2nnnn2Cc2ccccc2)c1` (stereo unspecified), the inhibition is -20.4%.
In the case of `O=C(O)C1C2C=CC(O2)C1C(=O)Nc1ccccn1` (stereo unspecified) it was 13.6%.
In the case of `O=C(COC(=O)c1ccccc1SCC(=O)N1CCCC1)Nc1ccccc1OC(F)F` it was 56.5% (active); in that of `COc1ccc(NC(=O)COC(=O)Cn2c(C)nc3ccccc32)cc1OC`, 13.9%.
In the case of `C[C@H](NC(=O)c1ccccc1)C(=O)OCC(=O)c1c[nH]c2ccccc12` it was 52.1% (active); in that of `CN1CCN(c2ccc3c(c2)OC[C@H](Cc2ccccc2)NS3(=O)=O)CC1`, -0.38%.
For the compound `COC(=O)[C@]12C[C@H](CC(=O)NCCc3ccccc3OC)C(=O)N(Cc3ccccc3)C1=C[C@H](C(C)C)O[C@@H]2C1CC1`, the inhibition is -27.5%.
On to `CCCCNC(=O)Nc1c(C)cc(SC#N)cc1C`, for which the inhibition is 7.39%.
For the compound `NS(=O)(=O)c1ccc(CNC(=O)c2cccc(S(=O)(=O)N3CCc4ccccc43)c2)cc1`, the inhibition was -6.37%.
The same measure for `COc1ccc2sc(-c3ccc(S(C)(=O)=O)cc3)c(-c3ccc(C(N)=O)cc3)c2c1`: 50.5% (active); for `Cc1ccc(C2NC(C(=O)O)CS2)cc1` (stereo unspecified): -13.1%.
In the case of `COc1ccc(NC(=O)C(c2ccncc2)n2c(=O)c(-c3cc4ccccc4[nH]3)nc3ccccc32)cc1` (stereo unspecified), the inhibition is -5.75%.
In the case of `CCCCCc1c(Cc2ccccc2)ncn1CCc1ccccc1OC` it was 66.2% (active).
The same measure for `COC(=O)[C@]12C[C@H](CC(=O)NCc3cccc(C(F)(F)F)c3)C(=O)N(Cc3ccc4c(c3)OCO4)C1=C[C@H](COCc1ccccc1)O[C@@H]2C`: -19.1%; for `O=C(CSc1nc(-c2ccco2)cc(C(F)(F)F)n1)N1CCc2ccccc2C1`: -4.26%; for `Clc1ccccc1Nc1nc(NCc2cccs2)nc2ccsc12`: 7.32%.
The same measure for `OC(c1ccccc1)(c1ccccc1)C1CCN(CCCOc2ccc(-c3ccsc3)cc2)CC1`: 51.2% (active); for `COc1cccc(-c2cnc3c(NC(C)=O)cc(-c4cccc(NC(C)=O)c4)cn23)c1`: 33.8%; for `Cc1c(C(=O)NCc2ccc(C#N)cc2)sc(=O)n1Cc1ccc(C(=O)N(C)C)cc1`: 0.09%.
In the case of `Cc1ccc2cccc(OCCCOc3ccccc3CO)c2n1`, the inhibition is 49.6% (active).
`CSc1ncnc2c1ncn2CC(=O)C1CCC2C3CCC4=CC(=O)CCC4(C)C3CCC12C` (stereo unspecified): the inhibition is 61.8% (active).
On to `CCCc1cc(C(=O)Nc2ccc(Cl)cn2)cs1`, for which the inhibition is -47.4%.
The same measure for `CCN1CCN(CCNC(=O)c2ccc(/C=C3/Sc4ccccc4N(Cc4cccc(C)c4)C3=O)cc2)CC1`: 61.5% (active).
In the case of `COc1ccc(CNC(=O)CN(Cc2ccccc2Cl)C(=O)c2csnn2)cc1` it was 10.7%; in that of `Cc1ccc(-c2cc(C(=O)NN)n[nH]2)o1`, 2.39%; in that of `COc1ccc(C(=O)Nc2cccc(NC(=O)c3ccc(OC)cc3OC)n2)c(OC)c1`, 64.8% (active).
